This note sets out measurements from ChEMBL document CHEMBL1155264, “Synthesis of substituted-phenyl-1,2,4-triazol-3-thione analogues with modified D-glucopyranosyl residues and their antiproliferative activities” (Eur J Med Chem, 2009).

pIC50: −log10 of the molar value.

The test system of test [1] is MCF7. Nature of the test: Antiproliferative activity against human MCF7 cells after 24 hrs by MTT assay. Format: functional, cell-based. Particulars: MCF7, 24 h. In short, it runs like this:
(§1)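 Cells plated at 1 × 10⁴ per well and cultured 24 h at 37 °C, 5% CO₂. Medium then replaced with fresh medium containing compound at varying concentrations, five wells per concentration, and incubated 24 h. MTT (5 mg/mL in phosphate buffer pH 7.4) added for 4 h at 37 °C. Absorbance read at 570 nm, blanked on cell-free medium. IC50 is 50% growth inhibition versus untreated control; mean ± SD, n = 3.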
On the technique in general: Tetrazolium assays rely on reduction of a dye to a coloured formazan, in cell work by metabolically active cells.

Test [2] deals with Bel-7402. The test can be described thus: Antiproliferative activity against human Bel7402 cells after 24 hrs by MTT assay. As to conditions: Bel-7402, 24 h. The test is classed as functional, cell-based. In short, it runs like this:
as §1

For `S=c1[nH]nc(-c2ccccc2)n1/N=C/c1ccc(Cl)cc1`, the pIC50 – broadly, the negative decadic logarithm of the IC50, by convention in mol/L – in test [1] is 4.52; in test [2], 4.62.

As to `S=c1[nH]nc(-c2ccccc2)n1/N=C/c1ccccc1`, the pIC50 is 4.50 in test [1] and 4.65 in test [2].

Consider `O=c1[nH]cc(F)c(=O)[nH]1` [FLUOROURACIL], for which the figures for the pIC50 in test [1] and in test [2] were 5.37 and 5.33, respectively.

Take `CC(=O)OC[C@H]1O[C@@H](n2nc(-c3ccccc3)n(/N=C/c3ccccc3)c2=S)[C@H](OC(C)=O)[C@@H](OC(C)=O)[C@@H]1OC(C)=O`: the pIC50 is 4.74 in test [1] and 4.97 in test [2].

Turning to `COc1cc(/C=N/n2c(-c3ccccc3)n[nH]c2=S)ccc1O`, the figures for the pIC50 in test [1] and in test [2] were 4.58 and 4.71, respectively.

For the molecule `Oc1ccc(/C=N/n2c(-c3ccccc3)n[nH]c2=S)cc1`, the values for the pIC50 in test [1] and in test [2] were 4.52 and 4.60, respectively.
